Assay outcomes (PubChem BioAssay)
Most compounds without a hit are left out; they make up all but 1.3% or so of the library.
MDM2 E3 inh: inhibitors of human Mdm2 E3 ubiquitin ligase. signal enhancement, % at 5 µM. actives 0.11% (n = 210,000). cell-based MDM2 ubiquitination luciferase reporter, 2 h; 0 = plate control, 100 = twice control, blank-subtracted. Q00987;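 active = signal enhancement of 30% or more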;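 also: luminescence tracks abundance of the self-degrading MDM2-luciferase fusion protein; higher signal means inhibition of MDM2 E3 ligase activity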
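Material: Stable MDM2–luciferase fusion reporter cells | Amount: 2000 cells seeded into each well | Dosing: One concentration, 5 µM, with 0.2% DMSO | Incubation: 4 h cell settling then 2 h compound exposure, 37 °C | Measured by: Luciferase luminescence | Read-out basis: % enhancement relative to plate controls after blank subtraction | Benchmarks: Control and blank well means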
S1P3 antag: antagonists of human S1P3 receptor; inhibition, % at 4.98 µM; CHO S1P3 NFAT-BLA reporter, FRET fluorescence, antagonist mode; actives 0.27% (n = 170,000); Q99500;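 active = inhibition above the plate cutoff, the mean inhibition of test wells on that plate plus 3 SD, cut at about 28% in these data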;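 also: cells challenged with S1P at its EC80 of 0.8 µM; blue over green emission ratio from cleaved BLA substrate after 4 h stimulation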
Target sequence (Q99500 whole entry, looked up): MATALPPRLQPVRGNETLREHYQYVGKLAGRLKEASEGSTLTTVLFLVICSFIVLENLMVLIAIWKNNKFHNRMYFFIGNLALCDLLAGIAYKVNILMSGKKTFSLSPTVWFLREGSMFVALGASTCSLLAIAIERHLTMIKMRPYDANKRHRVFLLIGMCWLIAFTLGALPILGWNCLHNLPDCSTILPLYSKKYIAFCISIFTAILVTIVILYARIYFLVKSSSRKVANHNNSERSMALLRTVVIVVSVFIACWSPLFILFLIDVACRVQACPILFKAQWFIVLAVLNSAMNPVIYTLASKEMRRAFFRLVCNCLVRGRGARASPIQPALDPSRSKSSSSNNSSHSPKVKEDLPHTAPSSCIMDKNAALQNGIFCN
Dynein transport: dynein cargo transport inhibition. z-score, hits read low. actives 0.47% (n = 220,000). AID 1381. 3617.4 mouse cells, GR-EGFP nuclear translocation imaging; test concentration mostly 20 µM; stimulated with dexamethasone, 1 µM; hits give low values;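 active = plate z-score of nuclear minus cytoplasmic receptor signal below a set negative limit, without overly bright fluorescence or cell loss, cut at about -3.5 in these data, passing the limit was not always enough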;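 also: z-score of nuclear minus cytoplasmic ring GR-EGFP intensity difference per well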
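Buffer or medium: tetracycline-free induction medium containing charcoal-stripped FBS / Reagent: dexamethasone agonist, 1.0 µM final, for 30 min / Technique: automated 10x imaging of fixed Hoechst-stained cells / Times: induction 48 h, compound 1 h, agonist 30 min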
Hsp70 activator: transcriptional activators of Hsp70. actives 0.04% (n = 200,000). activation, % at 10 µM. AID 1203. HeLa Hsp70 promoter luciferase reporter, luminescence; scaled: vehicle 0, proteasome-inhibitor control 100%;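 active = activation above the mean across all tested compounds plus 3 SD, cutoff set per campaign, cut at about 5.5% in these data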
S1P4 agonist: human S1P4 receptor agonism; O95977; S1P4-expressing cell line, agonist reporter assay; activation, % at 4.98 µM; actives 0.35% (n = 220,000); AID 1509; in the data active = activation above about 11%
Target sequence (O95977 whole entry, looked up): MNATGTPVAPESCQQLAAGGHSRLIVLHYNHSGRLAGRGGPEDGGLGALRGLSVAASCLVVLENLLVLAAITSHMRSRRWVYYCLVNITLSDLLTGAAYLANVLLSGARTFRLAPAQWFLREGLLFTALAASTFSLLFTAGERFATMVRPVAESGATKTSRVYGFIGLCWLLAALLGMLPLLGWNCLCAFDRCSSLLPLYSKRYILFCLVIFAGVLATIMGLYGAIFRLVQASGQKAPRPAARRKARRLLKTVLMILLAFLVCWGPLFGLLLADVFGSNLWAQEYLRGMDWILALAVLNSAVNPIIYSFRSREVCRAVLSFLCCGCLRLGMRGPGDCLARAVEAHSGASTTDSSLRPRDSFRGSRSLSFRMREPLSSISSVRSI
S1P4 antagonist: human S1P4 receptor antagonism. inhibition, % at 4.98 µM. S1P4-expressing cells, antagonist mode, reporter read-out. O95977. actives 0.26% (n = 220,000); in the data active = inhibition above about 29%
S1P4 antag cf: confirmation of human S1P4 receptor antagonists; AID 1524; S1P4-expressing cell line, antagonist mode, reporter read-out; shares compounds with S1P4 antagonist; actives 71% (n = 520); inhibition, % at 4.98 µM; in the data active = inhibition above about 30%
S1P1 antagonist: counter-screen for S1P4 antagonists: antagonists of human S1P1; shares compounds with S1P4 antagonist; cell-based S1P1 antagonist counterscreen, inhibition; inhibition, % at 4.98 µM; actives 37% (n = 520); AID 1564; in the data active = inhibition above about 40%;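 also: receptor stimulated with S1P near its EC80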
Large screens that a line does not name were inactive (follow-up assays come after a bar, where shown).

CCOC(=O)C1=C(Cc2ccc(C)cc2)C(=O)c2ccccc2C1=O	none (no result: S1P3 antag)
O=C1/C(=C/c2ccc(O)cc2)SC(=S)N1CC1CCCO1 (stereo not given)	S1P4 antagonist 29.7 (no result: Hsp70 activator) | S1P4 antag cf inactive | S1P1 antagonist inactive
CCC(C)Sc1nc2c(c(=O)[nH]1)C(c1cccs1)C1=C(CCCC1=O)N2 (stereo not given)	none
CCOC(=O)CCS(=O)(=O)c1nc(-c2ccccc2)cc(C(F)(F)F)n1	S1P4 antagonist 84.3 | S1P4 antag cf 114.0 | S1P1 antagonist 51.7
O=C(Nc1ccc(N2CCOCC2)cc1)c1nc2ccccc2s1	none (no result: MDM2 E3 inh, Hsp70 activator)
Cc1cc(C)cc(NC(=O)c2ccc([N+](=O)[O-])o2)c1	S1P4 antagonist 62.7 | S1P4 antag cf 88.6 | S1P1 antagonist inactive
CCOc1ccc(C(C)=O)cc1N1C(=O)C2C3C=CC(O3)C2C1=O (stereo not given)	S1P4 antagonist 52.6 | S1P4 antag cf inactive | S1P1 antagonist inactive
Cc1ccc(S(=O)(=O)NCC(=O)NCC(=O)N2CCN(c3ncccn3)CC2)cc1C	none (no result: Hsp70 activator)
CCc1ccc(OCC(=O)NC(NC(=S)Nc2ccc(Cl)cc2)C(Cl)(Cl)Cl)cc1 (stereo not given)	S1P4 antagonist 41.5 | S1P4 antag cf inactive | S1P1 antagonist inactive
O=C(Nc1nnc(-c2ccc(Cl)s2)o1)C1CC1	none
COCC(C)NC(=O)CCS(=O)(=O)c1nc(-c2ccc(OC)cc2)cc(C(F)(F)F)n1 (stereo not given)	none
O=C(Oc1ccc(Br)cc1C(=O)/C=C/c1ccccc1F)c1ccco1	Dynein transport -5.76, S1P4 antagonist 41.4 (no result: MDM2 E3 inh, S1P3 antag) | S1P4 antag cf 94.4 | S1P1 antagonist inactive
Cc1nc(C)c(-c2ccn(C(=O)NC(C)C)n2)s1	none (no result: Hsp70 activator)
COc1ccc2c(c1)c(/C=N/Nc1nc3ccccc3[nH]1)c(C)n2C	S1P4 antagonist 32.0 (no result: Hsp70 activator) | S1P4 antag cf inactive | S1P1 antagonist inactive
O=C(CSc1nc2[nH]ncc2c(=O)n1-c1ccccc1)N1CCCCCC1	none
COc1cc(CNCCO)cc(Cl)c1OCc1ccc(Cl)cc1Cl	S1P4 antagonist 31.1 | S1P4 antag cf 50.6 | S1P1 antagonist 64.0
O=C(Nc1nnc(-c2cccs2)o1)C1CC1	S1P4 antagonist 30.8 | S1P4 antag cf inactive | S1P1 antagonist inactive
CCCN1C(=O)/C(=C/c2ccc(OCC(=O)OCC)cc2)NC1=S	S1P4 antagonist 30.3 | S1P4 antag cf inactive | S1P1 antagonist inactive
O=C(Nc1ccc(Cl)cc1)c1cccnc1N1CCCCC1	S1P4 antagonist 95.0 (no result: S1P3 antag) | S1P4 antag cf inactive | S1P1 antagonist inactive
Cc1ccc(C)c(N(C(=O)Cn2nnc3ccccc32)C(C(=O)NCc2ccco2)c2ccncc2)c1 (stereo not given)	S1P4 antagonist 34.2 | S1P4 antag cf inactive | S1P1 antagonist inactive
CC1(N(O)/C=C2\C=CC=CC2=O)CCCCC1=O (stereo not given)	none (no result: Hsp70 activator)
Nc1nc(CCl)nc(Nc2cccc3ccccc23)n1	S1P4 antagonist 33.0 (no result: Hsp70 activator) | S1P4 antag cf 54.6 | S1P1 antagonist inactive
O=C1c2ccc(Oc3cccc([N+](=O)[O-])c3)cc2C(=O)N1c1ccccn1	none
Cc1ccc(NC(=O)C(=O)NCC2CCCO2)cc1 (stereo not given)	S1P4 antagonist 78.8 | S1P4 antag cf inactive | S1P1 antagonist inactive
O=C(Cn1cc(C(F)(F)F)cc(Cl)c1=O)Nc1ccc(N2CCOCC2)cc1	none
Cc1cc(NC(=O)c2ccc([N+](=O)[O-])o2)ccc1NC(=O)c1ccco1	S1P4 antagonist 89.6 | S1P4 antag cf 107.4 | S1P1 antagonist 58.2
Cc1ccc(NC(=O)C(=O)NCC2CCCO2)cc1C (stereo not given)	none
CS(=O)(=O)c1nc(-c2cccs2)cc(C(F)(F)F)n1	S1P4 antagonist 39.4 (no result: S1P3 antag) | S1P4 antag cf 118.5 | S1P1 antagonist 40.8
CC(C)(CN1CCc2ccccc2C1)NS(=O)(=O)c1ccc(Cl)cc1	none (no result: Hsp70 activator)
CC1OC(O[C@H]2CC[C@]3(C)C4C=C[C@]56OC[C@@]7(CC[C@@H](C)[C@H](C)C75)[C@H](O)C[C@@]6(C)[C@]4(C)CC[C@H]3C2(C)C)C(OC2OC(CO)C(O)C(O)C2OC2OCC(O)C(O)C2O)C(O)C1O (stereo not given in full)	none (no result: S1P3 antag, Hsp70 activator, S1P4 agonist, S1P4 antagonist)
CN(C)c1ccc(C(=O)c2ccc(N(C)C)c3ccccc23)cc1	S1P4 antagonist 34.1 (no result: S1P3 antag) | S1P4 antag cf 50.3 | S1P1 antagonist 60.2
Nc1nc(Nc2cccc3ccccc23)nc(C2CCCC2=O)n1 (stereo not given)	none
Cc1cc(OCC(=O)N2CCCCCC2)ccc1[N+](=O)[O-]	none
Cc1nn(Cc2ccccc2)c(Cl)c1/C=C/C(=O)OC(C)C(=O)N1CCCC1 (stereo not given)	none
CC1(C)O[C@@H]2C[C@H]3[C@@H]4C[C@H](F)C5=CC(=O)CC[C@]5(C)[C@H]4[C@@H](O)C[C@]3(C)[C@]2(C(=O)CO)O1	S1P4 antagonist 59.0 (no result: MDM2 E3 inh) | S1P4 antag cf inactive | S1P1 antagonist inactive
N#CC1(c2ccccc2)CCC(=O)N1Cc1ccccc1 (stereo not given)	none (no result: Hsp70 activator)
Cc1ccc(C)n1-c1ccc(C(=O)N2CCC(C(N)=O)CC2)cc1	S1P4 antagonist 43.6 | S1P4 antag cf inactive | S1P1 antagonist inactive
CC(C)C(=O)N1CCN(c2ccc(NC(=O)c3ccc([N+](=O)[O-])o3)cc2)CC1	S1P4 antagonist 69.8 | S1P4 antag cf 88.0 | S1P1 antagonist 66.2
COC(=O)CCS(=O)(=O)c1nc(-c2ccccc2)cc(C(F)(F)F)n1	S1P4 antagonist 60.3 (no result: S1P3 antag) | S1P4 antag cf 113.1 | S1P1 antagonist inactive
COc1nc(-c2ccccc2)cc(C(F)(F)F)n1	none
CC(C)(C)C(=O)NCC12C=CC(O1)C1C(=O)N(c3ccccc3)C(=O)C12 (stereo not given)	none (no result: S1P3 antag)
CCCCC(=O)O[C@]1(C(=O)CO)CC[C@H]2[C@@H]3CCC4=CC(=O)CC[C@]4(C)[C@H]3[C@@H](O)C[C@@]21C	none (no result: MDM2 E3 inh)
CCOC(=O)CS(=O)(=O)c1nc(-c2ccccc2)cc(C(F)(F)F)n1	S1P4 antagonist 98.1 | S1P4 antag cf 115.5 | S1P1 antagonist inactive
CC(=O)NC(CCCNC(=S)NC1CCCCC1)C(=O)O (stereo not given)	none
CCOc1ccc(C(C)=O)cc1N1C(=O)C2C3C=CC(C3)C2C1=O (stereo not given)	none
CC1=C(C(=O)OC2CCCC2)C(c2coc3ccccc3c2=O)C2=C(CC(C)(C)CC2=O)N1 (stereo not given)	none (no result: Hsp70 activator)
CC(C)C(=O)N1CCN(c2ccc(NC(=O)c3ccc(Br)o3)cc2)CC1	none
OC(CNCCc1ccccc1)COc1ccc(OCC(O)CNCCc2ccccc2)cc1 (stereo not given)	S1P4 antagonist 32.4 (no result: Hsp70 activator) | S1P4 antag cf 55.2 | S1P1 antagonist inactive
OCCC1CN(Cc2cn[nH]c2C2CCCCC2)CCN1C1CCCC1 (stereo not given)	none
